The values that follow come from ChEMBL document CHEMBL1148304, “Discovery of embelin as a cell-permeable, small-molecular weight inhibitor of XIAP through structure-based computational screening of a traditional herbal medicine three-dimensional structure database” (J Med Chem, 2004).

pIC50, pKd: −log10 of the molar value. Values joined by “and” are separate entries in the source; they are usually repeats but may differ in a detail not shown here. Equal entries are not always repeated. Where a SMILES comes first, the peptide text is derived from it. The star is where a group is joined. X1 = O=C(ON1C(=O)CCC1=O)c1cccc(-c2c3ccc(=O)cc-3oc3cc(O)ccc23)c1C(=O)*

Series [1] addresses T1, E3 ubiquitin-protein ligase XIAP (Homo sapiens, UniProt P98170). Kind of series: Compound was tested for inhibitory activity towards XIAP BIR3 protein.
The subject of series [2] is PC-3. The series can be described thus: Activation of caspase-9 by embelin in PC-3 prostate cancer cells at a concentration of 40 uM. It is filed as functional, Homo sapiens. Summed up: (§1)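 PC-3 cells seeded 1 × 10^6 per well, exposed to compound or DMSO vehicle for 42 h; parallel control had pan-caspase inhibitor Z-VAD-FMK added 5 min before compound. Cells in complete medium labeled with Red-LEHD-FMK 0.5 h at 37 °C, 5% CO2, washed; active caspase-9 scored by flow cytometry in PI channel as % positive cells.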

The test system of series [3] is LNCaP. Kind of series: Compound was tested for inhibition of LnCap prostate cancer cells. It is filed as functional, cell-based. Conditions: Homo sapiens. The essentials:
(§2)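 WST-1 growth assay: 5000 cells/well in medium with 10% FBS, serial compound concentrations in triplicate for 4–5 days (five days per legend); WST-1 added 1–3 h at 37 °C, absorbance 450 nm corrected at 650 nm. Growth as % of vehicle-control absorbance; IC50 by sigmoid curve fit; experiment repeated three times.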

Another series has as its system WI-38 5000. Kind of series: Selectivity in normal human fibroblast cell line, WI-38 cells. It is filed as functional, cell-based. Summed up:
as §2

Series [4] relates to PrEC. Kind of series: Selectivity in normal human prostate epithelial cells (PrEC). It is filed as functional, cell-based. Summed up:
as §2

Series [5] relates to PC-3. Kind of series: Induction of apoptosis by embelin in PC-3 prostate cancer cells at a concentration of 25 uM for 48 h. Type of series: functional, Homo sapiens. Summed up:
(§3)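 PC-3 cells, 1 × 10^6 per well, treated in triplicate with compound for 48 h, trypsinized, PBS-washed, stained with Annexin V-FITC plus propidium iodide; flow cytometry, reported as % Annexin V-FITC-positive apoptotic cells; three separate experiments.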

The test system of series [6] is LNCaP. The series can be described thus: Inhibitory concentration of compound against growth of LNCaP cells in vitro. Conditions: Homo sapiens. Type of series: functional, cell-based. Summed up:
as §2

Series [7] has as its system PC-3. Kind of series: Percent of PC-3 cells underwent apoptosis after incubation with 50 uM of compound for 48 hr. It is filed as functional, Homo sapiens. Summed up: as §3
For series [8], the system named is PC-3. The series can be described thus: Activation of caspase-9 by embelin in PC-3 prostate cancer cells at a concentration of 20 uM. Type of series: functional, Homo sapiens. The essentials: as §1
Series [9] deals with PC-3. Kind of series: Percent of PC-3 cells stained for activated caspase-9 after incubation with 40 uM of compound for 42h. Type of series: functional, Homo sapiens. Summed up:
as §1

Series [10] deals with Jurkat. The series can be described thus: Inhibitory concentration of compound against Jurkat-Vec cells. Type of series: functional, cell-based. The conditions noted are these: Homo sapiens. The essentials:
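Stably vector-transfected Jurkat T cells kept in RPMI 1640 with 10% fetal calf serum and 1 µg/mL puromycin; growth read by WST-1 as for prostate lines: 5000 cells/well, triplicate concentrations, 4–5 days, absorbance 450/650 nm versus vehicle control, IC50 from sigmoid fit.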

For series [11], the system named is PC-3. The series can be described thus: Induction of apoptosis by embelin in PC-3 prostate cancer cells at a concentration of 50 uM for 48 h. It is filed as functional, Homo sapiens. Summed up:
as §3

Series [12] deals with PC-3. The series can be described thus: Percent of PC-3 cells underwent apoptosis after incubation with 25 uM of compound for 48 hr. It is filed as functional, Homo sapiens. Summed up: as §3
The subject of series [13] is PC-3. Kind of series: Percent of PC-3 cells stained for activated caspase-9 after incubation with 20 uM of compound for 42h. Type of series: functional, Homo sapiens. The essentials:
as §1

In series [14] the test system is PC-3. Kind of series: Inhibitory concentration of compound against growth of PC-3 cells in vitro. It is filed as functional, cell-based. Conditions: Homo sapiens. The essentials:
as §2

The subject of series [15] is Jurkat. The series can be described thus: Induction of apoptosis by etoposide in Jurkat vec cells at a dose of 2.5 uM for 72 h. Type of series: functional, Homo sapiens. Summed up: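 Stably vector-transfected Jurkat cells exposed to etoposide 2.5 µM for 72 h in the cell growth assay; reported as % of cells killed.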
Series [16] relates to PC-3. Kind of series: Compound was tested for inhibition of PC-3 prostate cancer cells. Type of series: functional, cell-based. Conditions: Homo sapiens. Summed up:
as §2

The next series relates to WI-38. Kind of series: Inhibitory concentration of compound against growth of WI-38 cells in vitro. It is filed as functional, cell-based. Conditions: Homo sapiens. The essentials:
as §2

The subject of series [17] is PrEC. The series can be described thus: Inhibitory concentration of compound against growth of PrEC cells in vitro. It is filed as functional, cell-based. Conditions: Homo sapiens. Summed up: as §2
Series [18] deals with Jurkat. Kind of series: Percent of Jurkat-Vec cells killed after 72 hr of 2.5 uM of compound administration. Type of series: cell-based. The conditions noted are these: human. Summed up:
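Jurkat T cells stably carrying empty vector, kept in RPMI 1640 with 10% fetal calf serum and 1 µg/mL puromycin at 37 °C, 5% CO2. Cell growth assay at 5000 cells/well in 10% FBS medium, drug added in triplicate for 72 h. WST-1 then added for 1-3 h at 37 °C. Absorbance read at 450 nm, corrected at 650 nm, and compared with vehicle-control wells.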

Series [19] has as its system Jurkat. The series can be described thus: Percent of Jurkat-XIAP cells killed after 72 hr of 10 uM of compound administration. The conditions noted are these: human.
Series [20] concerns Jurkat. The series can be described thus: Percent of Jurkat-XIAP cells killed after 72 hr of 2.5 uM of compound administration. The conditions noted are these: human.
For series [21], the target named is T1, E3 ubiquitin-protein ligase XIAP. The series can be described thus: Dissociation constant for XIAP BIR3 protein using different binding assay.
Series [22] shares this target. Kind of series: Dissociation constant for XIAP BIR3 protein in FP-based binding assay.

T1 sequence (P98170 whole entry): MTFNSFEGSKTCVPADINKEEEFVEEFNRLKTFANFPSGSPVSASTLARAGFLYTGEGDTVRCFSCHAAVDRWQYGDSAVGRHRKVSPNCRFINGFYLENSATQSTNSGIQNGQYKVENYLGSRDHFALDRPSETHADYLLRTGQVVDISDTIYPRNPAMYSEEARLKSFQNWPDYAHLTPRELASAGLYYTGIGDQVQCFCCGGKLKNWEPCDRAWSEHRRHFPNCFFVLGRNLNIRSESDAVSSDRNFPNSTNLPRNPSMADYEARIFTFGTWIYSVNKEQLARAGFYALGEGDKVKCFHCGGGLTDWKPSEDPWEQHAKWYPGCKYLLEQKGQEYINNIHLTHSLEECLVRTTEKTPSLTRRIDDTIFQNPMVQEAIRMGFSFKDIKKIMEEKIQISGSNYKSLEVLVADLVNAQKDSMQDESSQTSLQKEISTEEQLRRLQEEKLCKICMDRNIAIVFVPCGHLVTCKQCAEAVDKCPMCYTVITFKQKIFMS

A word on the pIC50: it is the IC50 on a negative log10 scale, so that one unit is a factor of ten. A low value points to a large IC50. As to `C[C@H](N)C(=O)N[C@@H](CCCNC(=N)N)C(=O)N1CCC[C@H]1C(=O)N[C@@H](Cc1ccccc1)C(=O)N[C@@H](C)C(=O)N[C@@H](CCC(N)=O)C(=O)N[C@@H](CCCCNC(=O)c1c(C(=O)ON2C(=O)CCC2=O)cccc1-c1c2ccc(=O)cc-2oc2cc(O)ccc12)C(=O)O` (H-ARPFAQK(X1)-OH), the pIC50 in [1] is 6.24.
`CCCCCCCCCCCC1=C(O)C(=O)C=C(O)C1=O` [EMBELIN]: the Induction with PC-3 [2] is 62.1%; in the series on PC-3 [5], 30%; with PC-3 [8], 33%; in the series with PC-3 [11] it was 75%; with Jurkat [15], 94.3% and 59%. In addition, the pIC50 in the series on LNCaP [3] is 5.24; in the series on WI-38 5000, 4.71; in the series on PrEC [4] it was 4.70; in the series on LNCaP [6], 5.24; in series [1], 5.39; in the series on Jurkat [10], 4.70. The pIC50 in the series on PC-3 [14] was 5.43; in the series with PC-3 [16], 5.43; in the series on WI-38, 4.71; in the series on PrEC [17], 4.70. The Apoptosis was found to be 75% in the series on PC-3 [7] and 30% with PC-3 [12]. In addition, the results for the Staining in the series with PC-3 [9] and in the series on PC-3 [13] were 62.1% and 33%, respectively.
As for `COc1cc([C@@H]2c3cc4c(cc3[C@@H](O[C@@H]3O[C@@H]5CO[C@@H](C)O[C@H]5[C@H](O)[C@H]3O)[C@H]3COC(=O)[C@H]23)OCO4)cc(OC)c1O` [ETOPOSIDE], the values for the Death in the series with Jurkat [18], with Jurkat [19] and with Jurkat [20] were 94.3%, 85% and 59%, respectively.
As usually defined, the pKd is −log10 of the Kd, conventionally taken in molar units. A higher pKd goes with a small Kd. `C[C@H](N)C(=O)N[C@@H](CCCNC(=N)N)C(=O)N1CCC[C@H]1C(=O)N[C@@H](Cc1ccccc1)C(=O)N[C@@H](C)C(=O)N[C@@H](CCC(N)=O)C(=O)N[C@@H](CCCCN)C(=O)O` (H-ARPFAQK-OH): the pKd in series [21] was 7.70; in series [22], 7.42.
